Tests used:
Mu-type opioid receptor = Mu-type opioid receptor (Rattus norvegicus, UniProt P33535); assay: Inhibition of radioligand [3H]DAMGO binding to rat brain mu receptor
Summary of the method: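 Rat brain membranes labelled with [3H]DAMGO (1-3 nM), incubated 4 h at 25 °C in 50 mM Tris-HCl pH 7.4 with protease inhibitor cocktail. Nonspecific binding defined by 20 μM levallorphan. Displacement by 8-10 test drug concentrations, done twice; drug dilutions in 10 mM Tris-HCl pH 7.4 containing 1 mg/mL BSA.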

[1] = target: Muscarinic acetylcholine receptor; assay: Inhibition of radioligand [3H]NMS binding to muscarinic receptor of rat brain
[2] = target: Kappa-type opioid receptor (Cavia porcellus, UniProt P41144); assay: Inhibition of radioligand [3H]U-69593 binding to kappa 1 receptor of guinea pig brain
Summary of the method: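 Guinea pig brain membranes pretreated with irreversible ligands BIT and FIT to deplete mu and delta sites. Nonspecific binding with 1 μM U69,593. 8-10 drug concentrations, run twice.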

[3] = target: Delta-type opioid receptor (Rattus norvegicus, UniProt P33533); assay: Inhibition of radioligand [3H]DADLE binding to rat brain delta receptor
Summary of the method: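 Rat brain membranes; [3H]DADLE 1.7-2.5 nM, 3-4 h at 25 °C in 10 mM Tris-HCl pH 7.4 with 100 mM choline chloride, 3 mM MnCl2, 100 nM DAMGO to block mu sites, and protease inhibitor cocktail. Nonspecific binding with 20 μM levallorphan. 8-10 test drug concentrations, run twice; dilutions in Tris buffer with 1 mg/mL BSA.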

Glutamate NMDA receptor [4] = assay: Inhibition of radioligand [3H]TCP binding to PCP site in rat brain; type: tissue-based
Glutamate NMDA receptor [5] = assay: Inhibition of radioligand [3H]TCP binding to rat brain PCP site.
Glutamate NMDA receptor [6] = assay: Inhibition of radioligand [3H]TCP binding to PCP site in rat brain; No inhibition; type: tissue-based
[7] = Ratio of Ki values tested against sigma receptor and Mu receptor

Mu-type opioid receptor, sequence (P33535 whole entry): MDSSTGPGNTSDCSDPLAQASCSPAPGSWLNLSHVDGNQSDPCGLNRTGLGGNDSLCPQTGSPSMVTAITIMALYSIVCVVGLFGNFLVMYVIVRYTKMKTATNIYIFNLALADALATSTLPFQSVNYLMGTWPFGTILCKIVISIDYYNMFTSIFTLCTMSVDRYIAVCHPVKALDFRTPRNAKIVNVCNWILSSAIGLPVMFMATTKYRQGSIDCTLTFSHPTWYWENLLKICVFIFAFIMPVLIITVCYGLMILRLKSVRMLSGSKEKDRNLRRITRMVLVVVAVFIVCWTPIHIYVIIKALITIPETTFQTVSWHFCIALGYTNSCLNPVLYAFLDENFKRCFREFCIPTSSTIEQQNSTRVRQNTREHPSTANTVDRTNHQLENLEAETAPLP
Delta-type opioid receptor, sequence (P33533 whole entry): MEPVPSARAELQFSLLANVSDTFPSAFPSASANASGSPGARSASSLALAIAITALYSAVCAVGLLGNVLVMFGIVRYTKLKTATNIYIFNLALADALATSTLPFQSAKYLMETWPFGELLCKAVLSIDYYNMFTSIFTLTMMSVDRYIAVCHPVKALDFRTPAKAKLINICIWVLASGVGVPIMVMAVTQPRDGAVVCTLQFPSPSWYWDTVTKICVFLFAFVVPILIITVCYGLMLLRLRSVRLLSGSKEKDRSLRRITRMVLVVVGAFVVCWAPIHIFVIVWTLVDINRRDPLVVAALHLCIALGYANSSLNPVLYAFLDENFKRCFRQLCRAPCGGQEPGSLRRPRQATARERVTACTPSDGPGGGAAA
Kappa-type opioid receptor, sequence (P41144 whole entry): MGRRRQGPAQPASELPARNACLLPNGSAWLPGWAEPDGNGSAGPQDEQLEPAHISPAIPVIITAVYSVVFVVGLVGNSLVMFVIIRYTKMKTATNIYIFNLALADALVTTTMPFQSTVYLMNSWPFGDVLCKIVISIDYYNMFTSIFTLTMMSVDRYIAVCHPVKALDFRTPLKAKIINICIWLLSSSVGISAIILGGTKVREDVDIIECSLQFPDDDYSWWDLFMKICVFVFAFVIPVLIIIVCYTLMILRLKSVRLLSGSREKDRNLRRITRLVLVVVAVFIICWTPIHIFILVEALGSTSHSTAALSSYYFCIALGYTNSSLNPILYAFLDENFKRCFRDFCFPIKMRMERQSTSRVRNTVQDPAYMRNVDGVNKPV

Row | SMILES | Ki (Mu-type opioid receptor) [nM] | Ki [1] [nM] | Ki [2] [nM] | Ki [3] [nM] | Ki (Glutamate NMDA receptor [4]) [nM] | Ki (Glutamate NMDA receptor [5]) [nM] | Ki (Glutamate NMDA receptor [6]) | Ratio [7]
1 | CN1CC[C@@]2(c3cccc(O)c3)CC(=O)/C(=C/c3ccc(Cl)c(Cl)c3)[C@@H]1C2 | 45.1 | 50300 | > 500 | > 500 | > 100000 | – | – | –
2 | CN1CC[C@]2(c3cccc(O)c3)CC(=O)/C(=C/c3ccccc3)[C@H]1C2 | 37.6 | 26000 | 1090 | 735 | ~100000 | – | – | –
3 | COc1cccc(C23CCN(C)C(CC(=O)C2)C3)c1 (stereo not drawn) | – | 23300 | – | – | – | > 100000 | – | –
4 | CN1CC[C@@]2(c3cccc(O)c3)CC(=O)/C(=C/c3ccccc3)[C@@H]1C2 | 392 | 7400 | 889 | 1990 | > 100000 | – | – | –
5 | COc1cccc(C23CCN(C)C(C2)/C(=C\c2ccccc2)C(=O)C3)c1 (stereo not drawn) | – | 11600 | – | – | > 50000 | – | – | –
6 | C[N+]1(C)CCC2(c3cccc(O)c3)CC(=O)/C(=C/c3ccccc3)C1C2.[I-] (stereo not drawn) | > 700 | 14700 | > 5000 | > 1000 | – | – | Not Active | < 7.7
7 | CN1CC[C@@]2(c3cccc(O)c3)CC(=O)/C(=C/c3ccc(Cl)c(Cl)c3)[C@H]1C2 | 4.5 | 18600 | > 500 | 271 | > 100000 | – | – | –
8 | CN1CCC2(c3cccc(O)c3)CC(=O)/C(=C/c3ccc(Cl)c(Cl)c3)C1C2 (stereo not drawn) | 6.1 | – | > 500 | 240 | > 100000 | – | – | –
9 | CN1CCC2(c3cccc(O)c3)CC(=O)CC1C2 (stereo in doubt; 4) | 5.5 | 46400 | 1010 | 320 | – | – | – | –
10 | CN1CCC2(c3cccc(O)c3)CC(=O)CC1C2 (stereo in doubt) | 8.7 | 25300 | 491 | 121 | – | > 100000 | – | –
11 | CN1CCC2(c3cccc(O)c3)CC(=O)/C(=C/c3ccccc3)C1C2 (stereo not drawn) | 33.9 | 14400 | 576 | > 500 | > 100000 | – | – | –
